From ChEMBL document CHEMBL4229558, “Elongation of the Hydrophobic Chain as a Molecular Switch: Discovery of Capsaicin Derivatives and Endogenous Lipids as Potent Transient Receptor Potential Vanilloid Channel 2 Antagonists” (J Med Chem, 2018)
Activity calls are given as the source filed them. The rule behind the calls is not given here.

What was measured:
[1] = target: T1, Transient receptor potential cation channel subfamily V member 2 (Rattus norvegicus, UniProt Q9WUD2); assay: Antagonist activity at recombinant rat TRPV2 expressed in HEK293 cells assessed as inhibition of CBD-induced Ca2+ levels preincubated for 5 mins followed by agonist addition by Fuo-4-AM based spectrofluorimetry; format: cell-based
T1 sequence (Q9WUD2 whole entry): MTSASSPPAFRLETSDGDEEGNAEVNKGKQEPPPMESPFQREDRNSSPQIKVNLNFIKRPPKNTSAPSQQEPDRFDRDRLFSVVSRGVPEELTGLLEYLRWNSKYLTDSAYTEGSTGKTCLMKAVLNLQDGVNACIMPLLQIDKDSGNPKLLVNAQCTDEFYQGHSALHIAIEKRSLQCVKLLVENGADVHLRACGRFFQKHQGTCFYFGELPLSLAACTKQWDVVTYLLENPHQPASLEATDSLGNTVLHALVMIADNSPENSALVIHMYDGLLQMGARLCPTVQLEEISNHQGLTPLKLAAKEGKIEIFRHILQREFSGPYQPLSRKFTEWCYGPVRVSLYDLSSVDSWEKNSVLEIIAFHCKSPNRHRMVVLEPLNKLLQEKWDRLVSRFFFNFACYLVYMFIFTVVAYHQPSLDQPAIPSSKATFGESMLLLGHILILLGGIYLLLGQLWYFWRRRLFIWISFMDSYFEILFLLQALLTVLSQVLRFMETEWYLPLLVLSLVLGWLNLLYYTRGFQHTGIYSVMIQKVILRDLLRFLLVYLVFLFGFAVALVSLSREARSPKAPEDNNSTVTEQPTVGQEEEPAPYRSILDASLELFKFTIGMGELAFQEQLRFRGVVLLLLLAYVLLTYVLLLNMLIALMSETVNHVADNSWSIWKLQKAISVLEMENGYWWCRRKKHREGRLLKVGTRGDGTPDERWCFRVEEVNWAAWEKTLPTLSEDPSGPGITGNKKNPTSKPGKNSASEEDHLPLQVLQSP
Outline: (§1)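 HEK-293 cells heterologously expressing rat TRPV2, fluorometric intracellular Ca2+ assay. Cells are preincubated 5 min with varying test concentrations, then challenged with LPC (3 µM) or CBD (2 µM). Inhibition of the agonist-evoked [Ca2+]i rise gives IC50 (µM).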

[2] = target: T1, Transient receptor potential cation channel subfamily V member 2; assay: Antagonist activity at recombinant rat TRPV2 expressed in HEK293 cells assessed as inhibition of LPC-induced Ca2+ levels preincubated for 5 mins followed by agonist addition by Fuo-4-AM based spectrofluorimetry; format: cell-based; outline: as §1
[3] = target: T2, Transient receptor potential cation channel subfamily V member 2 (Rattus norvegicus) (UniProt Q9WUD2); assay: Non-competitive antagonist activity at recombinant rat TRPV2 expressed in HEK293 cells assessed as inhibition of LPC-induced Ca2+ levels preincubated for 5 mins followed by agonist addition by Fuo-4-AM dependent spectrofluorimetry based Schild analysis; format: cell-based
T2 sequence (whole entry): T1 sequence (Q9WUD2 whole entry)
Outline: (§2)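 Schild analysis in rat TRPV2-HEK-293 cells by fluorometric Ca2+ assay. Full LPC or CBD concentration–response curves are run at increasing antagonist concentrations. Each agonist concentration is expressed as percent of its effect at 2x10-4 M without antagonist.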

[4] = target: T2, Transient receptor potential cation channel subfamily V member 2 (Rattus norvegicus); assay: Non-competitive antagonist activity at recombinant rat TRPV2 expressed in HEK293 cells assessed as inhibition of CBD-induced Ca2+ levels preincubated for 5 mins followed by agonist addition by Fuo-4-AM dependent spectrofluorimetry based Schild analysis; format: cell-based; outline: as §2
[5] = target: Transient receptor potential cation channel subfamily V member 1 (Homo sapiens, UniProt Q8NER1); assay: Agonist activity at recombinant human TRPV1 expressed in HEK293 cells assessed as induction of Ca2+ levels by Fuo-4-AM based spectrofluorimetry
Chain of Transient receptor potential cation channel subfamily V member 1 (Q8NER1 whole entry): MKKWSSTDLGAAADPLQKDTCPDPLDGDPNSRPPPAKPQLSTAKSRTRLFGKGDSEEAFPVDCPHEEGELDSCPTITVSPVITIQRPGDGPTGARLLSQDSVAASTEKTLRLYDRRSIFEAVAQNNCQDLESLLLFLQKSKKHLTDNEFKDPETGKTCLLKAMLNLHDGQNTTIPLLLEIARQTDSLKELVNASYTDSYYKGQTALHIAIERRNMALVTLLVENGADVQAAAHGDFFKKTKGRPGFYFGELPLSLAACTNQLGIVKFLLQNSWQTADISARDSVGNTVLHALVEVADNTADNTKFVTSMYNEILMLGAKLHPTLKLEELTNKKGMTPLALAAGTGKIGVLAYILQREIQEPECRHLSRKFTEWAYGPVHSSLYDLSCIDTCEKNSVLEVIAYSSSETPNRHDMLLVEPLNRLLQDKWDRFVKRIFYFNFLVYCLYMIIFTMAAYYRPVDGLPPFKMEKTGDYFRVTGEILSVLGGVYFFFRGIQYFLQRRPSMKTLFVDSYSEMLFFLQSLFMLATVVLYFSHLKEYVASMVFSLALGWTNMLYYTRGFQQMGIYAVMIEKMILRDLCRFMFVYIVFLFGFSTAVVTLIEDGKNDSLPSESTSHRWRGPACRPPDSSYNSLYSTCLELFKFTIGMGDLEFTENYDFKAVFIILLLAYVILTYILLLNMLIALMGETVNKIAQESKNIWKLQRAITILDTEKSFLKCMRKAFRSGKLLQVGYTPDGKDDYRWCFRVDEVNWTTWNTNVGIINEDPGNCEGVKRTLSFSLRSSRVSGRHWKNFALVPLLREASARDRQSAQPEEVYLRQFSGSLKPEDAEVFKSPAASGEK

With `CCCCCCCC/C=C\CCCCCCCCCCCC(N)=O` the IC50 [1] was 7100 nM and the IC50 [2] was 670 nM.
Work on `CCCCCCCCCCCCCCCCSC[C@H](N)C(=O)NCc1ccc(O)c(OC)c1` yielded an IC50 [2] of 1400 nM.
For `CCCCCCCC/C=C\CCCCCCCCCCCC(=O)NCc1ccc(O)c(OC)c1`, the IC50 [1] was 1500 nM and the IC50 [2] was 490 nM.
With `CCCCC/C=C\C/C=C\CCCCCCCCCCCC(=O)NCc1ccc(O)c(OC)c1` the IC50 [1] was 1800 nM and the IC50 [2] was 820 nM.
For `CCCCCCCC/C=C\CCCCCCCC(=O)NCc1ccc(O)c(OC)c1` [OLVANIL], the IC50 [1] was 1700 nM, the inhibition [3] was “Active” and the inhibition [4] was “Active”. It also gave an IC50 [2] of 160 nM.
With `CC/C=C\C/C=C\C/C=C\C/C=C\C/C=C\C/C=C\CCC(=O)NCCO` the IC50 [1] was 1630 nM and the IC50 [2] was > 10000 nM.
Work on `CCCCCCCC/C=C\CCCCCCCCSCCC(=O)NCc1ccc(O)c(OC)c1` yielded an IC50 [2] of 2500 nM.
`CCCCC/C=C\C/C=C\CCCCCCCCSCCC(=O)NCc1ccc(O)c(OC)c1` showed an IC50 [1] of 2800 nM and an IC50 [2] of 1400 nM.
`CCCCCC[C@@H](O)C/C=C/CCCCCCCC(=O)NCc1ccc(O)c(OC)c1` was tested, and the IC50 [1] was 7500 nM and the IC50 [2] was > 10000 nM.
Work on `CCCCCCCCCCCCCCCCOC(=O)CSC[C@H](N)C(=O)NCc1ccc(O)c(OC)c1` yielded an IC50 [2] of 1400 nM.
With `CCCCCCCC/C=C\CCCCCCCC[Se]CCC(=O)NCc1ccc(O)c(OC)c1` the IC50 [1] was 3200 nM and the IC50 [2] was 1800 nM.
For `CC/C=C\C/C=C\C/C=C\C/C=C\C/C=C\CCCC(=O)NCCO`, the IC50 [1] was 2300 nM and the IC50 [2] was > 10000 nM.
In the case of `CCCCCCCCCCCCCCCC(=O)NCc1ccc(O)c(OC)c1`, the IC50 [1] is reported as > 10000 nM and the IC50 [2] is reported as > 10000 nM.
`CCCCC/C=C\C/C=C\CCCCCCCC(N)=O` showed an IC50 [1] of 1200 nM and an IC50 [2] of 2200 nM.
`CCCCCCCCCCCCCCCC[Se]CCC(=O)NCc1ccc(O)c(OC)c1` showed an IC50 [2] of 4300 nM.
For `CCCCCCCCCCCCCCCC(=O)NCCO` [PALMIDROL], the IC50 [1] was > 10000 nM and the IC50 [2] was > 10000 nM.
For `NCCOB(c1ccccc1)c1ccccc1`, the EC50 [5] was 129000 nM.
Molecule `CCCCCCCC/C=C\CCCCCCCC(=O)NCCO` [OLEOYLETHANOLAMIDE] has an IC50 [1] of 5400 nM and an IC50 [2] of 1800 nM.
`CCCCCC/C=C\CCCCCCCC(=O)NCCO` was tested, and the IC50 [1] was 1700 nM and the IC50 [2] was 3500 nM.
For `CCCCCCCCCCCCCCCCSCCC(=O)NCc1ccc(O)c(OC)c1`, the IC50 [2] was 3800 nM.
For `CCCCCCC(=O)CC(O)CCCCCCCCC(=O)NCc1ccc(O)c(OC)c1` (configuration not stated), the IC50 [1] was > 10000 nM and the IC50 [2] was > 10000 nM.
With `CCCCCC[C@H](C/C=C\CCCCCCCCSCCC(=O)NCc1ccc(O)c(OC)c1)OC(=O)Cc1ccccc1` the IC50 [2] was > 10000 nM.
`CCCCCCCC/C=C\CCCCCCCCCCCC(=O)O` [ERUCIC ACID] was tested, and the IC50 [1] was > 10000 nM and the IC50 [2] was > 10000 nM.
`CCCCCCCC/C=C\CCCCCCCC(=O)N/N=C/c1ccc(O)c(OC)c1` gave an IC50 [1] of 3000 nM and an IC50 [2] of 120 nM.
`CCCCCCCCCCCCCCCCCCCC(=O)O` [ARACHIDIC ACID] was tested, and the IC50 [1] was > 10000 nM and the IC50 [2] was > 10000 nM.
In the case of `CCCCCCCCCCCCCCCC(N)=O` [PALMITAMIDE], the IC50 [1] is reported as > 10000 nM and the IC50 [2] is reported as > 10000 nM.
For `CCCCCCCC/C=C\CCCCCCCCCCCC(=O)NCCO`, the IC50 [1] was > 10000 nM, the inhibition [3] was “Active” and the IC50 [2] was 740 nM.
With `CCCCCCCCCCCCCCCCCCCC(=O)NCc1ccc(O)c(OC)c1` the IC50 [1] was > 10000 nM and the IC50 [2] was 3100 nM.
In the case of `CCCCCCCCCCCCCCCCCC(=O)NCc1ccc(O)c(OC)c1`, the IC50 [1] is reported as > 10000 nM and the IC50 [2] is reported as > 10000 nM.
For `CCCCCCCC/C=C\CCCCCCCCSC[C@H](N)C(=O)NCc1ccc(O)c(OC)c1`, the IC50 [2] was 1900 nM.
`CCCCCCC(=O)C/C=C/CCCCCCCC(=O)NCc1ccc(O)c(OC)c1` was tested, and the IC50 [1] was 4400 nM and the IC50 [2] was > 10000 nM.
With `CCCCCCCCCCCCCCCC(=O)N/N=C/c1ccc(O)c(OC)c1` the IC50 [1] was 6000 nM and the IC50 [2] was 280 nM.
`CCCCC/C=C\C/C=C\CCCCCCCCCCCC(=O)O` was tested, and the IC50 [1] was > 10000 nM and the IC50 [2] was > 10000 nM.
`CCCCCC[C@@H](O)C/C=C\CCCCCCCCSCCC(=O)NCc1ccc(O)c(OC)c1` was tested, and the IC50 [2] was > 10000 nM.
With `CCCCC/C=C\C/C=C\CCCCCCCC(=O)NCCO` [LINOLEOYLETHANOLAMIDE] the IC50 [1] was 650 nM and the IC50 [2] was 1400 nM.
With `CCCCCCCCCCCCCCCCCC(=O)NCCO` [N-(2-HYDROXYETHYL)STEARAMIDE] the IC50 [1] was > 10000 nM and the IC50 [2] was > 10000 nM.
For `CCCCCCCC/C=C\CCCCCCCC(=O)O` [OLEIC ACID], the IC50 [1] was > 10000 nM and the IC50 [2] was > 10000 nM.
In the case of `CCCCCCCCCCCCCCCCCC(N)=O` [OCTADECANOIC ACID AMIDE], the IC50 [1] is reported as > 10000 nM and the IC50 [2] is reported as > 10000 nM.
`CCCCCCCCCCCCCCCC[Se]C[C@H](N)C(=O)NCc1ccc(O)c(OC)c1` showed an IC50 [2] of 1200 nM.
`CCCCCCCCCCCCCCCCCCCC(N)=O` was tested, and the IC50 [1] was > 10000 nM and the IC50 [2] was > 10000 nM.
In the case of `CCCCCCCC/C=C\CCCCCCCC(N)=O` [OLEAMIDE], the IC50 [1] is reported as 2100 nM and the IC50 [2] is reported as 2100 nM.
`CCCCCCCC/C=C\CCCCCCCC[Se]C[C@H](N)C(=O)NCc1ccc(O)c(OC)c1` was tested, and the IC50 [1] was 980 nM, the inhibition [3] was “Active” and the inhibition [4] was “Active”. It also gave an IC50 [2] of 1700 nM.
For `CCCCCCCCCCCCCCCCCCCC(=O)NCCO`, the IC50 [1] was > 10000 nM and the IC50 [2] was > 10000 nM.
For `CCCCCC[C@H](C/C=C\CCCCCCCC[Se]CCC(=O)NCc1ccc(O)c(OC)c1)OC(=O)Cc1ccccc1`, the IC50 [1] was 2300 nM and the IC50 [2] was > 10000 nM.
Work on `CCCCC/C=C\C/C=C\CCCCCCCC(=O)NCc1ccc(O)c(OC)c1` yielded an IC50 [1] of 2100 nM and an IC50 [2] of 2600 nM.
In the case of `CCCCCCCCCCCCCCCC(=O)O` [PALMITIC ACID], the IC50 [1] is reported as > 10000 nM and the IC50 [2] is reported as > 10000 nM.
`CCCCCCCCCCCCCCCCOC(=O)CSCCC(=O)NCc1ccc(O)c(OC)c1` was tested, and the IC50 [2] was > 10000 nM.
With `CCCCC/C=C\C/C=C\C/C=C\C/C=C\CCCC(=O)O` [ARACHIDONIC ACID] the IC50 [1] was > 10000 nM and the IC50 [2] was > 10000 nM.
With `CCCCC/C=C\C/C=C\CCCCCCCC[Se]CCC(=O)NCc1ccc(O)c(OC)c1` the IC50 [1] was 2300 nM and the IC50 [2] was 1400 nM.
With `CCCCCC[C@@H](O)C/C=C\CCCCCCCC[Se]CCC(=O)NCc1ccc(O)c(OC)c1` the IC50 [1] was 1400 nM, the inhibition [4] was “Active” and the IC50 [2] was > 10000 nM.
In the case of `CCCCC/C=C\C/C=C\C/C=C\C/C=C\CCCC(=O)NCCO` [ANANDAMIDE], the IC50 [1] is reported as 960 nM and the IC50 [2] is reported as 8600 nM.
